In brackets after ≈: the same amount, converted by molar mass. Activity calls are given as the source filed them. The rule behind the calls is not given here.
How the values were obtained:
[1] = fT>MIC in human infected with Pseudomonas aeruginosa isolate 1055 at 500 mg administered as 4 hr infusion; format: functional
[2] = fT>MIC in human infected with Pseudomonas aeruginosa isolate 1006 at 500 mg administered as 1 hr infusion; format: functional
[3] = fT>MIC in neutropenic mouse infected with Pseudomonas aeruginosa isolate 1062 at 500 mg administered as 4 hr infusion; format: functional
How it was run: (§1)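 Mouse fT>MIC was modelled with first-order one-compartment serum PK and 25.2% binding. Mice were neutropenic (cyclophosphamide) with uranyl nitrate renal impairment. Subcutaneous doses were 5.5, 2.25, 4.5, 4.5, 4.5, 4.5, 0.75, 0.375 mg/kg at 0, 0.5, 1.5, 2.5, 3.5, 4.5, 6, 7.5 h per 8-h interval over 24 h.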

[4] = Tmax in Pseudomonas aeruginosa ATCC 27853 infected neutropenic ICR mouse at 150 mg/kg, sc administered as single dose 2 hrs postinfection by HPLC; format: ADME, organism-based; set-up: dose 150 mg/kg, route subcutaneous; settings: in vivo
How it was run: (§2)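 Neutropenic mice (cyclophosphamide ip 150 and 100 mg/kg, 4 and 1 days before inoculation) with uranyl nitrate 5 mg/kg ip 3 days before, for renal impairment. Thigh infection with ATCC 27853 at 10⁶ CFU/ml, 0.1 ml per thigh. Single sc doses 2 h later. Intracardiac blood from 6–12 mice per time point, eight time points over 4 h. Serum assayed by HPLC (linear 0.5–40 μg/ml). One-compartment first-order fit.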

[5] = Elimination rate constant in Pseudomonas aeruginosa ATCC 27853 infected neutropenic ICR mouse at 50 mg/kg, sc administered as single dose 2 hrs postinfection; format: ADME, organism-based; set-up: dose 50 mg/kg, route subcutaneous; settings: in vivo; how it was run: as §2
[6] = fT>MIC in neutropenic mouse infected with Pseudomonas aeruginosa isolate 988 at 500 mg administered as 4 hr infusion; format: functional; how it was run: as §1
[7] = fT>MIC in neutropenic mouse infected with Pseudomonas aeruginosa isolate 931 at 500 mg administered as 1 hr infusion; format: functional
How it was run: (§3)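 Free-drug time above MIC simulated from one-compartment mouse serum PK (25.2% protein binding). The mice were cyclophosphamide-neutropenic and uranyl nitrate-renally impaired. Regimen was subcutaneous 10, 15, 2.5, 1.25, 0.5, 0.25 mg/kg at 0, 0.5, 2.5, 4, 5.5, 7 h, repeated every 8 h over 24 h.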

[8] = fT>MIC in neutropenic mouse infected with Pseudomonas aeruginosa isolate 931 at 500 mg administered as 4 hr infusion; format: functional; how it was run: as §1
[9] = AUC in Pseudomonas aeruginosa ATCC 27853 infected neutropenic ICR mouse at 500 mg administered as 1 hr infusion; format: ADME, organism-based; settings: plasma, iv
Pseudomonas aeruginosa [10] = assay: Antibacterial activity against Pseudomonas aeruginosa isolate 935 by microdilution method; format: functional
How it was run: (§4)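 CLSI broth microdilution in cation-adjusted Mueller-Hinton broth (20–25 mg/liter Ca, 10–12.5 mg/liter Mg). Standard inoculum 10⁵ CFU/ml, incubated in ambient air. Clinical hospital isolates.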

Pseudomonas aeruginosa [11] = assay: Antibacterial activity against Pseudomonas aeruginosa isolate 869 by microdilution method; format: functional
[12] = AUC (0 to 24 hrs) in Pseudomonas aeruginosa ATCC 27853 infected neutropenic ICR mouse at 50 mg/kg, sc administered as single dose 2 hrs postinfection; format: ADME, organism-based; set-up: time < 24 hr, dose 50 mg/kg, route subcutaneous; settings: plasma; how it was run: as §2
Pseudomonas aeruginosa [13] = assay: Antibacterial activity against Pseudomonas aeruginosa isolate 1036 by microdilution method; format: functional
[14] = Tmax in Pseudomonas aeruginosa ATCC 27853 infected neutropenic ICR mouse at 10 mg/kg, sc administered as single dose 2 hrs postinfection by HPLC; format: ADME, organism-based; set-up: dose 10 mg/kg, route subcutaneous; settings: in vivo; how it was run: as §2
[15] = Clearance in Pseudomonas aeruginosa ATCC 27853 infected neutropenic ICR mouse at 10 mg/kg, sc administered as single dose 2 hrs postinfection; format: ADME, organism-based; set-up: dose 10 mg/kg, route subcutaneous; settings: in vivo; how it was run: as §2
Pseudomonas aeruginosa [16] = assay: Antibacterial activity against Pseudomonas aeruginosa isolate 931 by microdilution method; format: functional; how it was run: as §4
[17] = fT>MIC in human infected with Pseudomonas aeruginosa isolate 1036 at 500 mg administered as 4 hr infusion; format: functional
Pseudomonas aeruginosa [18] = assay: Antibacterial activity against Pseudomonas aeruginosa isolate 1055 by microdilution method; format: functional
[19] = fT>MIC in human infected with Pseudomonas aeruginosa isolate 1029 at 500 mg administered as 4 hr infusion; format: functional
[20] = fT>MIC in neutropenic mouse infected with Pseudomonas aeruginosa isolate 993 at 500 mg administered as 4 hr infusion; format: functional; how it was run: as §1
[21] = fT>MIC in neutropenic mouse infected with Pseudomonas aeruginosa isolate 979 at 500 mg administered as 1 hr infusion; format: functional; how it was run: as §3
[22] = fT>MIC in neutropenic mouse infected with Pseudomonas aeruginosa isolate 886 at 500 mg administered as 4 hr infusion; format: functional; how it was run: as §1
Pseudomonas aeruginosa [23] = assay: Antibacterial activity against Pseudomonas aeruginosa isolate 931 at 4 ug/ml after 24 hrs; format: functional, organism-based
[24] = AUC (0 to 24 hrs) in Pseudomonas aeruginosa ATCC 27853 infected neutropenic ICR mouse at 150 mg/kg, sc administered as single dose 2 hrs postinfection; format: ADME, organism-based; set-up: time < 24 hr, dose 150 mg/kg, route subcutaneous; settings: plasma; how it was run: as §2
[25] = fT>MIC in neutropenic mouse infected with Pseudomonas aeruginosa isolate 1082 at 500 mg administered as 1 hr infusion; format: functional; how it was run: as §3
Pseudomonas aeruginosa [26] = assay: Antibacterial activity against Pseudomonas aeruginosa isolate 944 by microdilution method; format: functional; how it was run: as §4
Pseudomonas aeruginosa [27] = assay: Antibacterial activity against Pseudomonas aeruginosa isolate 1082 by microdilution method; format: functional; how it was run: as §4
[28] = fT>MIC in neutropenic mouse infected with Pseudomonas aeruginosa isolate 1060 at 500 mg administered as 1 hr infusion; format: functional; how it was run: as §3
[29] = fT>MIC in human infected with Pseudomonas aeruginosa isolate 944 at 500 mg administered as 4 hr infusion; format: functional
[30] = fT>MIC in human infected with Pseudomonas aeruginosa isolate 988 at 500 mg administered as 1 hr infusion; format: functional
[31] = fT>MIC in neutropenic mouse infected with Pseudomonas aeruginosa isolate 1050 at 500 mg administered as 4 hr infusion; format: functional; how it was run: as §1
[32] = fT>MIC in neutropenic mouse infected with Pseudomonas aeruginosa isolate 927 at 500 mg administered as 4 hr infusion; format: functional; how it was run: as §1
[33] = fT>MIC in human infected with Pseudomonas aeruginosa isolate 935 at 500 mg administered as 4 hr infusion; format: functional
Pseudomonas aeruginosa [34] = assay: Antibacterial activity against Pseudomonas aeruginosa isolate 906 by microdilution method; format: functional
Pseudomonas aeruginosa [35] = assay: Antibacterial activity against Pseudomonas aeruginosa isolate 931 by fractionation study; format: functional
[36] = fT>MIC in human infected with Pseudomonas aeruginosa isolate 1029 at 500 mg administered as 1 hr infusion; format: functional
[37] = fT>MIC in neutropenic mouse infected with Pseudomonas aeruginosa isolate 1062 at 500 mg administered as 1 hr infusion; format: functional; how it was run: as §3
[38] = fT>MIC in human infected with Pseudomonas aeruginosa isolate 896 at 500 mg administered as 4 hr infusion; format: functional
[39] = fT>MIC in human infected with Pseudomonas aeruginosa isolate 886 at 500 mg administered as 4 hr infusion; format: functional
Pseudomonas aeruginosa [40] = assay: Antibacterial activity against Pseudomonas aeruginosa isolate 896 by microdilution method; format: functional
Pseudomonas aeruginosa [41] = assay: Antibacterial activity against Pseudomonas aeruginosa isolate 944 at 4 ug/ml after 24 hrs; format: functional, organism-based

C[C@@H](O)[C@H]1C(=O)N2C(C(=O)O)=C(S[C@@H]3CN[C@H](CNS(N)(=O)=O)C3)[C@H](C)[C@H]12 [DORIPENEM]
fT>MIC [1]: 95% | fT>MIC [2]: 17.5% | fT>MIC [3]: 95% | Tmax [4]: 13.2 min | k el at 2 h [5]: 0.000567 s⁻¹ | fT>MIC [6]: 0% | fT>MIC [7]: 30% | fT>MIC [8]: 52.5% | AUC at 1 h [9]: 37600 ng·h/mL | MIC (Pseudomonas aeruginosa [10]): 1 µg/mL (≈ 2.38 µM) | MIC (Pseudomonas aeruginosa [11]): 0.25 µg/mL (≈ 0.595 µM) | AUC(0-t) at 24 h [12]: 62400 ng·h/mL | MIC (Pseudomonas aeruginosa [13]): 2 µg/mL (≈ 4.76 µM) | Tmax [14]: 15 min | CL/F [15]: 11.2 mL/min/kg | MIC (Pseudomonas aeruginosa [16]): 4 µg/mL (≈ 9.51 µM) | fT>MIC [17]: 65% | MIC (Pseudomonas aeruginosa [18]): 0.5 µg/mL (≈ 1.19 µM) | fT>MIC [19]: 100% | fT>MIC [20]: 100% | fT>MIC [21]: 42.5% | fT>MIC [22]: 100% | Activity (Pseudomonas aeruginosa [23]): inactive | AUC(0-t) at 24 h [24]: 168000 ng·h/mL | fT>MIC [25]: 55% | MIC (Pseudomonas aeruginosa [26]): 4 µg/mL (≈ 9.51 µM) | MIC (Pseudomonas aeruginosa [27]): 1 µg/mL (≈ 2.38 µM) | fT>MIC [28]: 30% | fT>MIC [29]: 55% | fT>MIC [30]: 17.5% | fT>MIC [31]: 52.5% | fT>MIC [32]: 0% | fT>MIC [33]: 80% | MIC (Pseudomonas aeruginosa [34]): 2 µg/mL (≈ 4.76 µM) | MIC (Pseudomonas aeruginosa [35]): 3 µg/mL (≈ 7.13 µM) | fT>MIC [36]: 100% | fT>MIC [37]: 75% | fT>MIC [38]: 0% | fT>MIC [39]: 100% | MIC (Pseudomonas aeruginosa [40]): 8 µg/mL (≈ 19 µM) | Activity (Pseudomonas aeruginosa [41]): inactive
